ChEMBL document CHEMBL1914444, “Chemical synthesis, biological evaluation and structure-activity relationship analysis of azaisoindolinones, a novel class of direct enoyl-ACP reductase inhibitors as potential antimycobacterial agents” (Bioorg Med Chem, 2011)
≈ marks a conversion by molar mass, not a printed value.

Legend:
[1] = target: T1, Enoyl-[acyl-carrier-protein] reductase [NADH] (Mycobacterium tuberculosis) (UniProt P9WGR1); experiment: Inhibition of Mycobacterium tuberculosis InhA using 2-trans-decenoyl-CoA as substrate at 30 uM after 5 mins by spectrophotometry
T1 sequence (whole entry): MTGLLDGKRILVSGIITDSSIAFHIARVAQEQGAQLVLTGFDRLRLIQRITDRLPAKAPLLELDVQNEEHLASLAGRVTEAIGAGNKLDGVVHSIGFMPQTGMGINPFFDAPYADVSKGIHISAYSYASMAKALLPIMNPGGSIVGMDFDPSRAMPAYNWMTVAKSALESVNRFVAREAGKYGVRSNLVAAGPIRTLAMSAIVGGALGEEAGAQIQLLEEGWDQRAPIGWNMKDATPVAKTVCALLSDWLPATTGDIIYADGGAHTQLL
How it was run: (§1)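 Recombinant M. tuberculosis InhA expressed in E. coli (70 nM) was pre-incubated with NADH and compound in 30 mM PIPES, 150 mM NaCl, pH 6.8, 25 °C, with 0.5% final DMSO. Substrate was 2-trans-decenoyl-CoA. Activity was followed as the decrease in A340; initial rates gave % inhibition versus control. Run in triplicate.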

[2] = test system: Mycobacterium tuberculosis; experiment: Antimycobacterial activity Mycobacterium tuberculosis H37Rv after 6 days by MTT colorimetric assay; type: functional, organism-based; details: 144 h
[3] = target: T1, Enoyl-[acyl-carrier-protein] reductase [NADH] (Mycobacterium tuberculosis); experiment: Inhibition of Mycobacterium tuberculosis InhA using 2-trans-decenoyl-CoA as substrate at 100 uM after 5 mins by spectrophotometry; how it was run: as §1

| Compound | inhibition [1] [%] | MIC [2] [µM] | inhibition [3] [%] | IC50 [2] [µM] |
| --- | --- | --- | --- | --- |
| CCCCCCCCCCCCOc1cccc(C2(O)NC(=O)c3cnccc32)c1 (racemic) | 12 | 156 (≈ 64 µg/mL) | 27 | – |
| CCCCCCCCCCCCc1cccc(C2(O)NC(=O)c3cnccc32)c1 (racemic) | – | 9.8 (≈ 3.87 µg/mL) | – | 7 |
| CCCCCCCCCCCCCCCCCCOc1cccc(C2(O)NC(=O)c3cnccc32)c1 (racemic) | 28 | 25 (≈ 12.4 µg/mL) | 67 | 12 |
| CCCCCCCCOc1cccc(C2(O)NC(=O)c3cnccc32)c1 (racemic) | – | 250 (≈ 88.6 µg/mL) | 12 | – |
| CCCCCCCCCCCCOc1ccc(C2(O)NC(=O)c3cnccc32)cc1 (racemic) | 1 | > 100 | 16 | – |
| CCCCCCCCCCCCOc1ccccc1C1(O)NC(=O)c2cnccc21 (racemic) | 0 | > 100 | 0 | – |
| CCCCCCCCCCCCOc1cccc(C2(OC)NC(=O)c3cnccc32)c1 (racemic) | – | 25 (≈ 10.6 µg/mL) | 0 | 10 |
| CCCCCCCCCCCCSc1cccc(C2(O)NC(=O)c3cnccc32)c1 (racemic) | 15 | 12.5 (≈ 5.33 µg/mL) | 66 | 6.5 |
| CCCCCCCCCCCCCCCCCCSc1cccc(C2(O)NC(=O)c3cnccc32)c1 (racemic) | 26 | > 100 | – | – |
| CCCCCCCCCCCCNc1cccc(C2(O)NC(=O)c3cnccc32)c1 (racemic) | 1 | > 100 | 9 | – |
| CCCCCCCCCCCCN1C(=O)c2cnccc2C1(O)c1ccccc1 (racemic) | 0 | 12.5 (≈ 4.93 µg/mL) | 13 | 4.5 |
| CCCCCCCCCCCCCCC1(O)NC(=O)c2cnccc21 (racemic) | – | > 100 | 10 | – |
| CCCCCCCCCCCCOC1(c2ccccc2)NC(=O)c2cnccc21 (racemic) | 20 | 25 (≈ 9.86 µg/mL) | – | 9.5 |
| O=C(O)c1cn(C2CC2)c2cc(N3CCNCC3)c(F)cc2c1=O [CIPROFLOXACIN] | – | 2.5 (≈ 0.828 µg/mL) | – | – |
| NNC(=O)c1ccncc1 [ISONIAZID] | – | 0.6 (≈ 0.0823 µg/mL) | – | – |
